ChEMBL document CHEMBL1275331, “Discovery of a novel 5-HT(3) antagonist/5-HT(1A) agonist 3-amino-5,6,7,8-tetrahydro-2-{4-[4-(quinolin-2-yl)piperazin-1-yl]butyl}quinazolin-4(3H)-one (TZB-30878) as an orally bioavailable agent for irritable bowel syndrome” (J Med Chem, 2010)

Legend:
[1] = target: T1, 5-hydroxytryptamine receptor 3A (Homo sapiens, UniProt P46098); test: Displacement of [3H]BRL-43694 from human 5HT3 receptor expressed in HEK293 cells by liquid scintillation counting; format: cell-based
T1 sequence (P46098 whole entry): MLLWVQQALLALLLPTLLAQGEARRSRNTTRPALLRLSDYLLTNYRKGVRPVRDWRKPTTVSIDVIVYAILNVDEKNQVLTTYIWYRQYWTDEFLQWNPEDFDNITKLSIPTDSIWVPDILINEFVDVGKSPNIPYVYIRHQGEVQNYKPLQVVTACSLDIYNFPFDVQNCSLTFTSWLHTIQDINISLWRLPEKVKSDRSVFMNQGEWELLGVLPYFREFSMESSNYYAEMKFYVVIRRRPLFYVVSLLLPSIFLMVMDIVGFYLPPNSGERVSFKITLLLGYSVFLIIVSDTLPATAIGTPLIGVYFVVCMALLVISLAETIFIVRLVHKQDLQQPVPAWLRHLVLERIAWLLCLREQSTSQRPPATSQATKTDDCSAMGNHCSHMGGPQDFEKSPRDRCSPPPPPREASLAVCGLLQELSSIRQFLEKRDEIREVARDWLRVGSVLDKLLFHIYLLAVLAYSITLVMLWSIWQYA
Method in brief: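 HEK-293 membranes expressing human 5-HT3 were incubated with 0.5 nmol/L [3H]BRL-43694 (final) for 60 min at 25 °C. Buffer: 50 mM Tris-HCl, 5 mM MgCl2, 1 mM EDTA, pH 7.5. Compound came from 270 μmol/L DMSO stock, diluted in buffer. Filtration was through GF/B presoaked in 0.5% polyethyleneimine, with two cold Tris washes. Run in duplicate or triplicate; percent inhibition calculated.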

[2] = target: T2, 5-hydroxytryptamine receptor 1A (Homo sapiens, UniProt P08908); test: Displacement of [3H]8-OH-DPAT from human 5HT1A receptor expressed in CHO cells by liquid scintillation counting; format: cell-based
T2 sequence (P08908 whole entry): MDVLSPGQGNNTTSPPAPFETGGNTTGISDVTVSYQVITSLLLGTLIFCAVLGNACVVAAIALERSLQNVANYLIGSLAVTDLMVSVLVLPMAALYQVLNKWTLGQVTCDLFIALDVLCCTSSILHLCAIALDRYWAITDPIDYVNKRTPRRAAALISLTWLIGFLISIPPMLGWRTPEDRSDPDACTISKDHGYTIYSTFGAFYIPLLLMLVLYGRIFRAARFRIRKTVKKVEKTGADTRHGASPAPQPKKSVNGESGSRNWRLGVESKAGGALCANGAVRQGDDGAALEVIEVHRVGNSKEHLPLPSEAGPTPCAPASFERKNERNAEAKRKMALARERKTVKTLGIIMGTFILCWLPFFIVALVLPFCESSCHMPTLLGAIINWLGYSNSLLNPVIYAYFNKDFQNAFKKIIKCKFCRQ
Method in brief: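 CHO-cell membranes with human 5-HT1A were incubated with 0.25 nmol/L [3H]8-OH-DPAT (final) for 60 min at 27 °C. Buffer: 50 mM Tris-HCl, 10 mM MgSO4, 0.5 mM EDTA, 0.1% ascorbic acid, pH 7.4. Compound came from 270 μmol/L DMSO stock, diluted in buffer. Filtration was through GF/C presoaked in 0.3% polyethyleneimine, with two cold Tris washes. Run in duplicate or triplicate; percent inhibition of binding calculated.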

[3] = Drug level in Sprague-Dawley rat brain at 3 mg/kg, po after 2 hrs by HPLC analysis; format: ADME, organism-based; design: dose 3 mg/kg, route oral; conditions: read-out: Drug uptake
Method in brief: (§1)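 Total compound concentration was measured in brain and blood at 2, 4 and 8 h after a single oral 3 mg/kg dose. Brain/blood ratio was also derived. Values are mean ± SD of three rats.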

[4] = Drug level in Sprague-Dawley rat blood at 3 mg/kg, po after 2 hrs by HPLC analysis; format: ADME, organism-based; design: dose 3 mg/kg, route oral; conditions: whole blood, read-out: Drug uptake; method in brief: as §1
[5] = Ratio of drug level in brain to blood in Sprague-Dawley rat at 3 mg/kg, po after 2 hrs; format: ADME, organism-based; design: dose 3 mg/kg, route oral
Method in brief: (§2)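 Rats dosed 3 mg/kg orally; total compound levels measured in brain and blood at 2, 4 and 8 h, brain/blood ratio derived. Mean ± SD of three rats.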

[6] = Drug level in Sprague-Dawley rat brain at 3 mg/kg, po after 4 hrs by HPLC analysis; format: ADME, organism-based; design: dose 3 mg/kg, route oral; conditions: read-out: Drug uptake; method in brief: as §1
[7] = Drug level in Sprague-Dawley rat blood at 3 mg/kg, po after 4 hrs by HPLC analysis; format: ADME, organism-based; design: dose 3 mg/kg, route oral; conditions: whole blood, read-out: Drug uptake; method in brief: as §1
[8] = Ratio of drug level in brain to blood in Sprague-Dawley rat at 3 mg/kg, po after 4 hrs; format: ADME, organism-based; design: dose 3 mg/kg, route oral; method in brief: as §2
[9] = Drug level in Sprague-Dawley rat brain at 3 mg/kg, po after 8 hrs by HPLC analysis; format: ADME, organism-based; design: dose 3 mg/kg, route oral; conditions: read-out: Drug uptake; method in brief: as §1
[10] = Drug level in Sprague-Dawley rat blood at 3 mg/kg, po after 8 hrs by HPLC analysis; format: ADME, organism-based; design: dose 3 mg/kg, route oral; conditions: whole blood, read-out: Drug uptake; method in brief: as §1
[11] = Ratio of drug level in brain to blood in Sprague-Dawley rat at 3 mg/kg, po after 8 hrs; format: ADME, organism-based; design: dose 3 mg/kg, route oral; method in brief: as §2

| Structure (SMILES) | IC50 [1] | IC50 [2] | also measured |
| --- | --- | --- | --- |
| Nn1c(CCCN2CCN(c3ccc4ccccc4n3)CC2)nc2c(c1=O)CCCC2 | > 100 nM | 90.4 nM | – |
| CC1CCc2nc(CCCCN3CCN(c4ccc5ccccc5n4)CC3)n(N)c(=O)c2C1 (stereo not drawn) | 48.3 nM | < 10 nM | – |
| Nn1c(SCCCN2CCN(c3ccc4ccccc4n3)CC2)nc2cccnc2c1=O | 61 nM | < 1 nM | – |
| Nn1c(CCCCN2CCN(c3ccc4ccccc4n3)CC2)nc2c(c1=O)CC(O)CC2 (stereo not drawn) | 46.5 nM | < 10 nM | – |
| Nn1c(CCCCN2CCN(c3ccc4ccccc4n3)CC2)nc2cccc(F)c2c1=O | 50.6 nM | < 10 nM | – |
| Nn1c(CCCCN2CCN(c3ccc4ccccc4n3)CC2)nc2cccc(Cl)c2c1=O | > 100 nM | < 10 nM | – |
| Nn1c(CCCCN2CCN(c3nc4ccccc4c4c3CCCC4)CC2)nc2c(c1=O)CCCC2 | > 100 nM | > 100 nM | – |
| Nn1c(SCCCN2CCN(c3ccc4ccccc4n3)CC2)nc2sc3c(c2c1=O)CCNC3 | 100 nM | 5.2 nM | – |
| Nn1c(CCN2CCN(c3ccc4ccccc4n3)CC2)nc2c(c1=O)CCCC2 | > 100 nM | > 100 nM | – |
| O=c1[nH]c(CCCCN2CCN(c3ccc4ccccc4n3)CC2)nc2c1CCCC2 | 24.6 nM | 6.2 nM | – |
| Cc1sc2nc(SCCCN3CCN(c4ccccn4)CC3)n(N)c(=O)c2c1C | > 100 nM | 4.2 nM | – |
| Cc1c(N2CCN(CCCCc3nc4c(c(=O)n3N)CCCC4)CC2)nc2ccccc2c1C | > 100 nM | 64.6 nM | – |
| Cc1cc2ccccc2nc1N1CCN(CCCCc2nc3c(c(=O)n2N)CCCC3)CC1 | > 100 nM | 96 nM | – |
| Nn1c(CCCCN2CCN(c3ccc4ccccc4n3)CC2)nc2c(c1=O)CCCCC2 | 84.8 nM | < 10 nM | – |
| Nn1c(CCCCN2CCN(c3ccc4ccc(O)cc4n3)CC2)nc2c(c1=O)CCCC2 | 55.2 nM | 46.6 nM | – |
| Nn1c(SCCCN2CCN(c3ccc4ccccc4n3)CC2)nc2cc([N+](=O)[O-])ccc2c1=O | > 100 nM | 1.3 nM | – |
| Nn1c(CCCCCN2CCN(c3ccc4ccccc4n3)CC2)nc2c(c1=O)CCCC2 | > 100 nM | 7.6 nM | – |
| CC(=O)N1CCc2c(sc3nc(CCCCN4CCN(c5ccc6ccccc6n5)CC4)n(N)c(=O)c23)C1 | 22.1 nM | < 10 nM | concentration at 2 h [3]: 15.1 nM; concentration at 2 h [4]: 51 nM; Kp at 2 h [5]: 0.294; concentration at 4 h [6]: 19.5 nM; concentration at 4 h [7]: 55.8 nM; Kp at 4 h [8]: 0.355; concentration at 8 h [9]: 13.4 nM; concentration at 8 h [10]: 43.7 nM; Kp at 8 h [11]: 0.307 |
| Nn1c(CCCCN2CCN(c3ccc4ccccc4n3)CC2)nc2ccc(F)cc2c1=O | 99.4 nM | < 10 nM | – |
| Nn1c(SCCCN2CCN(c3ccc4ccccc4n3)CC2)nc2sc3c(c2c1=O)CCCC3 | 41.4 nM | < 10 nM | – |
| Cc1cccc2c(=O)n(N)c(CCCCN3CCN(c4ccc5ccccc5n4)CC3)nc12 | 15.6 nM | < 10 nM | – |
| Cc1sc2nc(SCCCN3CCN(c4nc5ccccc5s4)CC3)n(N)c(=O)c2c1C | 87.6 nM | 66.6 nM | – |
